Test results: ChEMBL document CHEMBL1123308 (J Med Chem, 1986)
Activity calls are given as the source filed them. The rule behind the calls is not given here.

Columns and labels:
[1] = Stabilization of helical DNA toward thermal denaturation (delta Tm) was determined (isomeric ratio A/B/C = 7:0:92); type: ADME
[2] = Partition coefficient was determined in octanol-phosphate at pH 6.0; type: physicochemical; settings: octanol/phosphate buffer
Summary of the method: (§1)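 Octanol/buffer partitioning used phosphate buffer at pH 7.4, 6.5 or 6.0 and citrate buffer at pH 4.0. Phases were separated by centrifugation at 2000 rpm for 5 min. Concentration in one phase was read by UV absorbance at 235.5 nm in 1-cm cells, and the other phase was obtained by difference. Determinations were in duplicate at 2 or 3 octanol-buffer ratios (1:10 to 1:50). Log P = log(organic/aqueous concentration).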

[3] = Partition coefficient was determined in octanol-phosphate at pH 6.5; type: physicochemical; settings: octanol/phosphate buffer; summary of the method: as §1
[4] = Partition coefficient was determined in octanol-phosphate at pH 7.4; type: physicochemical; settings: octanol/phosphate buffer; summary of the method: as §1
[5] = Stabilization of helical DNA toward thermal denaturation (delta Tm) was determined (isomeric ratio A/B/C = 28:69:0); type: ADME
[6] = system: Nucleic Acid; assay: Stabilization of helical DNA toward thermal denaturation (delta Tm) was determined (isomeric ratio A/B/C = 2:91:7); type: nucleic-acid assay
Summary of the method: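 Thermal denaturation of calf thymus DNA (5.2 × 10^-5 M P) with drug at 5.2 × 10^-6 M. Buffer was 0.01 M phosphate pH 7 with 10^-5 M EDTA and 5% Me2SO. ΔTm = Tm of the DNA-drug complex minus Tm of DNA alone. Values ≤1 are taken as insignificant binding.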

[7] = system: L1210; assay: Compound was evaluated for drug concentration for 50% inhibition of actively growing L1210 cells in culture for the inhibition of incorporation of [3H]thymidine in the DNA(isomeric ratio A/B/C = 7:0:92); type: functional; settings: Mus musculus, read-out: ED50 (the source's name)
Summary of the method: (§2)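 Actively growing L1210 cells in culture. Drug was dissolved in Me2SO and diluted to 1% Me2SO final. The read-out is [3H]thymidine incorporation into DNA or [3H]uridine incorporation into RNA. ED50 is the drug concentration giving 50% inhibition of incorporation.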

[8] = system: L1210; assay: Compound was evaluated for drug concentration for 50% inhibition of actively growing L1210 cells in culture for the inhibition of incorporation of [3H]uridine in the RNA(isomeric ratio A/B/C = 28:69:0); type: functional; settings: Mus musculus, read-out: ED50 (the source's name); summary of the method: as §2
[9] = system: L1210; assay: Compound was evaluated for drug concentration for 50% inhibition of actively growing L1210 cells in culture for the inhibition of incorporation of [3H]uridine in the RNA(isomeric ratio A/B/C = 2:91:7); type: functional; settings: Mus musculus, read-out: ED50 (the source's name); summary of the method: as §2
[10] = system: L1210; assay: Compound was evaluated for drug concentration for 50% inhibition of actively growing L1210 cells in culture for the inhibition of incorporation of [3H]uridine in the RNA(isomeric ratio A/B/C = 7:0:92); type: functional; settings: Mus musculus, read-out: ED50 (the source's name); summary of the method: as §2
[11] = system: L1210; assay: Compound was evaluated for drug concentration for 50% inhibition of actively growing L1210 cells in culture for the inhibition of incorporation of [3H]thymidine in the DNA(isomeric ratio A/B/C = 28:69:0); type: functional; settings: Mus musculus, read-out: ED50 (the source's name); summary of the method: as §2
[12] = system: L1210; assay: Compound was evaluated for drug concentration for 50% inhibition of actively growing L1210 cells in culture for the inhibition of incorporation of [3H]thymidine in the DNA(isomeric ratio A/B/C = 2:91:7); type: functional; settings: Mus musculus, read-out: ED50 (the source's name); summary of the method: as §2
[13] = system: Mus musculus; assay: Compound was evaluated for antitumor efficacy at optimum dose in mice against P388 leukemic cells at 1.25 mg/Kg day 1 (intraperitoneal); type: functional
Summary of the method: (§3)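 Mouse survival screens were run by NCI protocols, with intraperitoneal dosing on the schedule given. Efficacy is % T/C, the average survival time of treated mice divided by that of control mice, at the optimal dose.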

[14] = system: Mus musculus; assay: Compound was evaluated for antitumor efficacy at optimum dose in mice against P388 leukemic cells at 2 mg/kg q4d 5,9,13 days (intraperitoneal); type: functional; summary of the method: as §3
[15] = system: Mus musculus; assay: Compound was evaluated for antitumor efficacy at optimum dose in mice aagainst B16 melanoma cells at 0.0625 mg/Kg day 1 (intraperitoneal); type: functional; settings: in the assay text read “0.625 mg/Kg” for “0.0625 mg/Kg”; summary of the method: as §3
[16] = Partition coefficient was determined in octanol-citrate at pH 4.0; settings: octanol/citrate buffer
[17] = system: Mus musculus; assay: Compound was evaluated for antitumor efficacy at optimum dose in mice against B16 melanoma cells at 2.5 mg/kg on q4d 1,5,9 days (intravenous)
[18] = Stabilization of helical DNA toward thermal denaturation (delta Tm) was determined; type: ADME
Summary of the method: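 Calf thymus DNA thermal denaturation. Drug at 5.2 × 10^-6 M and DNA (P) at 5.2 × 10^-5 M in 0.01 M phosphate buffer, pH 7, with 10^-5 M EDTA and 5% Me2SO. ΔTm = Tm of DNA-drug complex minus Tm of DNA alone. Values ≤1 are taken as insignificant binding.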

[19] = system: L1210; assay: Compound was evaluated for drug concentration for 50% inhibition of actively growing L1210 cells in culture for the inhibition of incorporation of [3H]thymidine in the DNA; type: functional; settings: Mus musculus, read-out: ED50 (the source's name)
Summary of the method: (§4)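 Actively growing L1210 leukemia cells in culture; incorporation of [3H]thymidine into DNA or [3H]uridine into RNA measured. ED50 is the drug concentration giving 50% inhibition of incorporation. Drugs dissolved in Me2SO first, then diluted to 1% Me2SO final.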

[20] = system: Mus musculus; assay: Compound was evaluated for antitumor efficacy at optimum dose in mice against P388 leukemic cells at 7.5 mg/Kg day 1 (intraperitoneal); type: functional; summary of the method: as §3
[21] = system: Mus musculus; assay: Compound was evaluated for antitumor efficacy at optimum dose in mice against P388 leukemic cells at 8 mg/Kg on q4d 5,9,13 days (intraperitoneal); type: functional; summary of the method: as §3
[22] = system: Mus musculus; assay: Compound was evaluated for antitumor efficacy at optimum dose in mice aagainst B16 melanoma cells at 7.5 mg/Kgon day 1 (intraperitoneal); type: functional; summary of the method: as §3
[23] = system: L1210; assay: Compound was evaluated for drug concentration for 50% inhibition of actively growing L1210 cells in culture for the inhibition of incorporation of [3H]uridine in the RNA; type: functional; settings: Mus musculus, read-out: ED50 (the source's name); summary of the method: as §4
[24] = system: Mus musculus; assay: Compound was evaluated for antitumor efficacy at optimum dose in mice against B16 melanoma cells at 10 mg/Kg on q4d 1,5,9 days (intravenous)
[25] = Stabilization of helical DNA toward thermal denaturation (delta Tm) was determined (isomeric ratio A/B = 4:91); type: ADME
[26] = Stabilization of helical DNA toward thermal denaturation (delta Tm) was determined (isomeric ratio A/B = 76:12); type: ADME
[27] = system: L1210; assay: Compound was evaluated for drug concentration for 50% inhibition of actively growing L1210 cells in culture for the inhibition of incorporation of [3H]uridine in the RNA(isomeric ratio A/B = 76:12); type: functional; settings: Mus musculus, read-out: ED50 (the source's name); summary of the method: as §2
[28] = system: L1210; assay: Compound was evaluated for drug concentration for 50% inhibition of actively growing L1210 cells in culture for the inhibition of incorporation of [3H]uridine in the RNAisomeric ratio A/B = 4:91); type: functional; settings: Mus musculus, read-out: ED50 (the source's name); summary of the method: as §2
[29] = system: L1210; assay: Compound was evaluated for drug concentration for 50% inhibition of actively growing L1210 cells in culture for the inhibition of incorporation of [3H]thymidine in the DNA(isomeric ratio A/B = 4:91); type: functional; settings: Mus musculus, read-out: ED50 (the source's name); summary of the method: as §2
[30] = system: L1210; assay: Compound was evaluated for drug concentration for 50% inhibition of actively growing L1210 cells in culture for the inhibition of incorporation of [3H]thymidine in the DNA(isomeric ratio A/B = 76:12); type: functional; settings: Mus musculus, read-out: ED50 (the source's name); summary of the method: as §2
[31] = system: Mus musculus; assay: Compound was evaluated for antitumor efficacy at optimum dose in mice against B16 melanoma cells at 0.0063 mg/Kg dose on day 1 (intraperitoneal); type: functional
[32] = system: Mus musculus; assay: Compound was evaluated for antitumor efficacy at optimum dose in mice against B16 melanoma cells at q4d 5,9,13 days (intraperitoneal); Inactive; type: functional, organism-based

In the case of `COc1cccc2c1C(=O)c1c(O)c3c(c(O)c1C2=O)C[C@@](O)(C(=O)CO)C[C@@H]3OC1CC2C(OC3COCC(C#N)N32)C(C)O1` (some centres undefined), the “Delta Tm” value [1] is reported as 2.6, the logD [2] is reported as 2.4 and the logD [3] is reported as 2.29. The logD [4] was 2.41, the “Delta Tm” value [5] was 12.8 and the ΔTm [6] was 12.2. The EC50 [7] was 25000 nM, the EC50 [8] was 220 nM and the EC50 [9] was 790 nM. For the same molecule, the EC50 [10] was 2000 nM, the EC50 [11] was 550 nM and the EC50 [12] was 1400 nM. The T/C [13] was 150%, the T/C [14] was 135% and the T/C [15] was “>=153%”. It also gave a logD [16] of 2.24 and a T/C [17] of 141%.
In the case of `COc1cccc2c1C(=O)c1c(O)c3c(c(O)c1C2=O)C[C@@](O)(C(=O)CO)C[C@@H]3O[C@H]1C[C@H](N)[C@H](O)[C@H](C)O1` [DOXORUBICIN], the “Delta Tm” value [18] is reported as 12.8, the EC50 [19] is reported as 1600 nM and the T/C [20] is reported as 252%. The T/C [21] was 160%, the T/C [22] was 192% and the EC50 [23] was 580 nM. The T/C [24] was 206%.
Molecule `COc1cccc2c1C(=O)c1c(O)c3c(c(O)c1C2=O)C[C@@](O)(C(=O)CO)C[C@@H]3OC1CC(N2CCOCC2)C(O)C(C)O1` (some centres undefined) has a logD [2] of 0.96, a logD [3] of 1.42 and a logD [4] of 1.73. For the same molecule, the logD [16] was -1.1.
In the case of `COc1cccc2c1C(=O)c1c(O)c3c(c(O)c1C2=O)C[C@@](O)(C(C)=O)C[C@@H]3OC1CC2C(OC3COCC(C#N)N32)C(C)O1` (some centres undefined), the “Delta Tm” value [25] is reported as 8.3, the “Delta Tm” value [26] is reported as 5 and the EC50 [27] is reported as 220 nM. The EC50 [28] was 840 nM, the EC50 [29] was 1950 nM and the EC50 [30] was 420 nM.
With `COc1cccc2c1C(=O)c1c(O)c3c(c(O)c1C2=O)C[C@@](O)(C(=O)CO)C[C@@H]3OC1CC(N2CCOCC2C#N)C(O)C(C)O1` (some centres undefined) the “Delta Tm” value [18] was 8.7, the EC50 [19] was 3 nM and the T/C [31] was “>=138%”. The T/C [32] was “inactive” and the EC50 [23] was 0.53 nM.
